This note sets out measurements from ChEMBL document CHEMBL1144120, “In vitro evaluation of antifungal properties of phenylpropanoids and related compounds acting against dermatophytes” (1999).

≈ marks a conversion by molar mass, not a printed value. Calls of active or inactive are those of the source. The rule behind the calls is not given here. A value given as a limit tells only on which side of the number the result lay.

Experiment [1] has as its system Nannizzia gypsea. As to the kind of experiment: Antifungal activity against Microsporum gypseum C 115 by agar dilution method. It is filed as functional. In short, it runs like this:
(§1)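 Dermatophytes were tested by agar dilution on Sabouraud chloramphenicol agar in 96-well plates. DMSO stock solutions were serially two-fold diluted into the medium to give final concentrations of 0.10–50 µg/mL, with DMSO not exceeding 2%. Each well received 5 µL of spore suspension.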

The subject of experiment [2] is Trichophyton mentagrophytes. As to the kind of experiment: Antifungal activity against Trichophyton mentagrophytes ATCC by agar dilution method. It is filed as functional. In short, it runs like this: as §1
The subject of experiment [3] is Trichophyton rubrum. As to the kind of experiment: Antifungal activity against Trichophyton rubrum C 113 by agar dilution method. Type of experiment: functional. In short, it runs like this:
as §1

For a further experiment, the system named is Epidermophyton floccosum. As to the kind of experiment: Antifungal activity against Epidermophyton floccosum C 114 by agar dilution method. Type of experiment: functional. In short, it runs like this: as §1
A further experiment concerns Candida albicans. As to the kind of experiment: Antifungal activity against Candida albicans ATCC 10231 by agar dilution method. It is filed as functional, organism-based. In short, it runs like this: (§2)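 Sabouraud chloramphenicol agar dilution in 96-well plates. Strains were grown on Sabouraud chloramphenicol agar slants for 48 h at 30 °C and suspended in sterile distilled water, adjusted to 10^6 viable cells/mL. DMSO stocks were serially two-fold diluted into the agar to give 0.10–50 µg/mL, with DMSO ≤2% final. 5 µL inoculum per well; incubated 24, 48 or 72 h at 30 °C per control growth; MIC recorded.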

The subject of the next experiment is Saccharomyces cerevisiae. As to the kind of experiment: Antifungal activity against Saccharomyces cerevisiae ATCC 9763 by agar dilution method. Type of experiment: functional, organism-based. In short, it runs like this: as §2
Another experiment concerns Cryptococcus neoformans. Put plainly: Antifungal activity against Cryptococcus neoformans ATCC 32264 by agar dilution method. Type of experiment: functional, organism-based. In short, it runs like this: as §2
In another experiment the test system is Aspergillus flavus. Put plainly: Antifungal activity against Aspergillus flavus ATCC 9170 by agar dilution method. It is filed as functional, organism-based. In short, it runs like this:
as §2

A further experiment has as its system Aspergillus fumigatus. As to the kind of experiment: Antifungal activity against Aspergillus fumigatus ATCC 26934 by agar dilution method. Type of experiment: functional, organism-based. In short, it runs like this:
as §2

A further experiment deals with Aspergillus niger. As to the kind of experiment: Antifungal activity against Aspergillus niger ATCC 9029 by agar dilution method. Type of experiment: functional, organism-based. In short, it runs like this: as §2
The next experiment relates to Microsporum canis. As to the kind of experiment: Antifungal activity against Microsporum canis C 112 by agar dilution method. Type of experiment: functional. In short, it runs like this:
as §1

For experiment [4], the system named is Trichophyton mentagrophytes. Put plainly: Antifungal activity against Trichophyton mentagrophytes ATCC 9972 up to 50 ug/mL by agar dilution method. It is filed as functional, organism-based. In short, it runs like this: as §1
The test system of experiment [5] is Trichophyton rubrum. As to the kind of experiment: Antifungal activity against Trichophyton rubrum C 113 up to 50 ug/mL by agar dilution method. It is filed as functional, organism-based. In short, it runs like this: as §1
The test system of experiment [6] is Nannizzia gypsea. Put plainly: Antifungal activity against Microsporum gypseum C 115 up to 50 ug/mL by agar dilution method. Type of experiment: functional, organism-based. In short, it runs like this:
as §1

Take `CC(Br)C(=O)C1CCCCC1` (stereo unspecified): the MIC against Nannizzia gypsea [1] is more than 50 µg/mL; in experiment [2], 50 µg/mL (≈ 228 µM); in the experiment with Trichophyton rubrum [3], more than 50 µg/mL; against Epidermophyton floccosum, more than 50 µg/mL; in the experiment with Microsporum canis, more than 50 µg/mL. Further, the outcome in the experiment on Candida albicans, in the experiment with Saccharomyces cerevisiae, in the experiment on Cryptococcus neoformans, with Aspergillus flavus, in the experiment on Aspergillus fumigatus and in the experiment with Aspergillus niger was inactive.
Consider `CC(Br)C(=O)c1ccc2c(c1)OCO2` (stereo unspecified), for which the result (in experiment [4]; in the experiment on Candida albicans; in the experiment on Saccharomyces cerevisiae; in the experiment on Cryptococcus neoformans; in the experiment with Aspergillus flavus; in the experiment on Aspergillus fumigatus) was inactive. For the same compound, in the experiment with Aspergillus niger, the outcome was inactive. Besides, the MIC with Nannizzia gypsea [1] came out at 25 µg/mL (≈ 97.2 µM); in experiment [2], 20 µg/mL (≈ 77.8 µM); with Trichophyton rubrum [3] it was 12.5 µg/mL (≈ 48.6 µM); in the experiment on Epidermophyton floccosum it was 6.25 µg/mL (≈ 24.3 µM); with Microsporum canis it was 3.12 µg/mL (≈ 12.1 µM).
On to `COc1cc(C(=O)C(C)Br)cc(OC)c1OC` (stereo unspecified), for which the result (in experiment [4]; in the experiment with Trichophyton rubrum [5]; in the experiment with Candida albicans; in the experiment on Saccharomyces cerevisiae; in the experiment with Cryptococcus neoformans; with Aspergillus flavus) was inactive. In addition, the result with Aspergillus fumigatus, with Aspergillus niger and in the experiment with Nannizzia gypsea [6] was inactive. Moreover, the MIC is 50 µg/mL (≈ 165 µM) in the experiment on Nannizzia gypsea [1]; 12.5 µg/mL (≈ 41.2 µM) in experiment [2]; more than 50 µg/mL in the experiment on Trichophyton rubrum [3]; 8 µg/mL (≈ 26.4 µM) against Epidermophyton floccosum; 15 µg/mL (≈ 49.5 µM) against Microsporum canis.
With `CC(=O)N1CCN(c2ccc(OCC3COC(Cn4ccnc4)(c4ccc(Cl)cc4Cl)O3)cc2)CC1` (stereo unspecified) [KETOCONAZOLE], the MIC against Nannizzia gypsea [1] is 6.25 µg/mL (≈ 11.8 µM); in experiment [2], 12.5 µg/mL (≈ 23.5 µM); in the experiment on Trichophyton rubrum [3], 15 µg/mL (≈ 28.2 µM); in the experiment on Epidermophyton floccosum it was 25 µg/mL (≈ 47 µM); in the experiment with Microsporum canis, 15 µg/mL (≈ 28.2 µM). Also, the outcome in the experiment on Candida albicans, with Saccharomyces cerevisiae, in the experiment on Cryptococcus neoformans, in the experiment on Aspergillus flavus, in the experiment on Aspergillus fumigatus and with Aspergillus niger was inactive.
For `CC(C)C(O)c1ccc2ccccc2c1` (stereo unspecified), the result in the experiment on Trichophyton rubrum [5], in the experiment on Candida albicans, in the experiment with Saccharomyces cerevisiae, in the experiment with Cryptococcus neoformans, in the experiment on Aspergillus flavus and in the experiment on Aspergillus fumigatus was inactive. In addition, the outcome in the experiment on Aspergillus niger was inactive. The MIC came to 25 µg/mL (≈ 125 µM) with Nannizzia gypsea [1]; 12.5 µg/mL (≈ 62.4 µM) in [2]; 12.5 µg/mL (≈ 62.4 µM) with Trichophyton rubrum [3]; 25 µg/mL (≈ 125 µM) in the experiment with Epidermophyton floccosum; 25 µg/mL (≈ 125 µM) against Microsporum canis.
As for `CC(C)C(=O)c1cc2ccccc2c2ccccc12`, the MIC in the experiment on Nannizzia gypsea [1] is 20 µg/mL (≈ 80.5 µM); in experiment [2], 6.25 µg/mL (≈ 25.2 µM); against Trichophyton rubrum [3], 20 µg/mL (≈ 80.5 µM); with Epidermophyton floccosum, 20 µg/mL (≈ 80.5 µM); against Microsporum canis it was 20 µg/mL (≈ 80.5 µM). For the same compound, the result in the experiment on Candida albicans, with Saccharomyces cerevisiae, in the experiment with Cryptococcus neoformans, with Aspergillus flavus, in the experiment on Aspergillus fumigatus and in the experiment on Aspergillus niger was inactive.
Consider `c1ccc2c(c1)ccc1ccccc12` [PHENANTHRENE], for which the MIC (against Nannizzia gypsea [1]; in experiment [2]; in the experiment on Trichophyton rubrum [3]; with Epidermophyton floccosum; in the experiment on Microsporum canis) was more than 50 µg/mL each time. The result in the experiment with Candida albicans, with Saccharomyces cerevisiae, in the experiment on Cryptococcus neoformans, with Aspergillus flavus, in the experiment with Aspergillus fumigatus and with Aspergillus niger was inactive.
With `c1ccc2ccccc2c1` [NAPHTHALENE], the MIC (against Nannizzia gypsea [1]; in experiment [2]; in the experiment with Trichophyton rubrum [3]; with Epidermophyton floccosum; with Microsporum canis) was more than 50 µg/mL each time. Besides, the result in the experiment on Candida albicans, in the experiment on Saccharomyces cerevisiae, in the experiment on Cryptococcus neoformans, in the experiment on Aspergillus flavus, with Aspergillus fumigatus and in the experiment on Aspergillus niger was inactive.
As for `CCC(=O)c1cc2ccccc2c2ccccc12`, the minimal inhibitory concentration (MIC) against Nannizzia gypsea [1] was found to be 6.25 µg/mL (≈ 26.7 µM); in experiment [2] it was 3 µg/mL (≈ 12.8 µM); against Trichophyton rubrum [3], 6.25 µg/mL (≈ 26.7 µM); against Epidermophyton floccosum, 20 µg/mL (≈ 85.4 µM); in the experiment with Microsporum canis, 3 µg/mL (≈ 12.8 µM). Moreover, the outcome with Candida albicans, with Saccharomyces cerevisiae, in the experiment with Cryptococcus neoformans, in the experiment on Aspergillus flavus, with Aspergillus fumigatus and in the experiment with Aspergillus niger was inactive.
For the compound `CC(C)C(O)c1cc2ccccc2c2ccccc12` (stereo unspecified), the MIC was determined as 6.25 µg/mL (≈ 25 µM) with Nannizzia gypsea [1]; 6.25 µg/mL (≈ 25 µM) in experiment [2]; 10 µg/mL (≈ 39.9 µM) with Trichophyton rubrum [3]; 10 µg/mL (≈ 39.9 µM) against Epidermophyton floccosum; 6.25 µg/mL (≈ 25 µM) in the experiment on Microsporum canis. The result in the experiment on Candida albicans, in the experiment on Saccharomyces cerevisiae, with Cryptococcus neoformans, in the experiment with Aspergillus flavus, in the experiment on Aspergillus fumigatus and in the experiment on Aspergillus niger was inactive.
Turning to `COc1ccc(C(=O)C(C)Cl)cc1OC` (stereo unspecified), the result (in experiment [4]; in the experiment on Candida albicans; in the experiment on Saccharomyces cerevisiae; with Cryptococcus neoformans; in the experiment with Aspergillus flavus; in the experiment on Aspergillus fumigatus) was inactive. Also, the result in the experiment with Aspergillus niger was inactive. Besides, the MIC in the experiment with Nannizzia gypsea [1] stood at 12.5 µg/mL (≈ 54.7 µM); in [2] it was 12.5 µg/mL (≈ 54.7 µM); in the experiment with Trichophyton rubrum [3], 10 µg/mL (≈ 43.7 µM); in the experiment with Epidermophyton floccosum, 0.15 µg/mL (≈ 0.656 µM); against Microsporum canis, 3.12 µg/mL (≈ 13.6 µM).
On to `COc1ccc(C(=O)C(C)Br)cc1OC` (stereo unspecified), for which the outcome (in experiment [4]; with Trichophyton rubrum [5]; in the experiment on Candida albicans; in the experiment with Saccharomyces cerevisiae; in the experiment with Cryptococcus neoformans; in the experiment with Aspergillus flavus) was inactive. The outcome in the experiment on Aspergillus fumigatus and in the experiment with Aspergillus niger was inactive. Moreover, the MIC was 40 µg/mL (≈ 146 µM) against Nannizzia gypsea [1]; 25 µg/mL (≈ 91.5 µM) in experiment [2]; more than 50 µg/mL against Trichophyton rubrum [3]; 3 µg/mL (≈ 11 µM) against Epidermophyton floccosum; 12.5 µg/mL (≈ 45.8 µM) in the experiment with Microsporum canis.
In the case of `C[C@@H]1[C@H](O)[C@@H](C)/C=C/C=C/C=C/C=C/C=C/C=C/C=C/[C@H](O[C@@H]2O[C@H](C)[C@@H](O)[C@H](N)[C@@H]2O)C[C@@H]2O[C@](O)(C[C@@H](O)C[C@@H](O)[C@H](O)CC[C@@H](O)C[C@@H](O)CC(=O)O[C@H]1C)C[C@H](O)[C@H]2C(=O)O` [AMPHOTERICIN B], the MIC in the experiment on Nannizzia gypsea [1] is 6.25 µg/mL (≈ 6.76 µM); in experiment [2], 6.25 µg/mL (≈ 6.76 µM); with Trichophyton rubrum [3], 25 µg/mL (≈ 27.1 µM); against Epidermophyton floccosum, 0.3 µg/mL (≈ 0.325 µM); against Microsporum canis, more than 50 µg/mL. The result in the experiment with Candida albicans, in the experiment with Saccharomyces cerevisiae, with Cryptococcus neoformans, in the experiment with Aspergillus flavus, with Aspergillus fumigatus and in the experiment with Aspergillus niger was inactive.
